The record followed here is ChEMBL document CHEMBL4825692, “Benzofuranyl-2-imidazoles as imidazoline I2 receptor ligands for Alzheimer's disease” (Eur J Med Chem, 2021).

Data set [1] concerns the target T1, Adrenergic receptor alpha-2 (Homo sapiens, UniProt P08913+P18825+P18089).
T1 sequence (P08913 whole entry): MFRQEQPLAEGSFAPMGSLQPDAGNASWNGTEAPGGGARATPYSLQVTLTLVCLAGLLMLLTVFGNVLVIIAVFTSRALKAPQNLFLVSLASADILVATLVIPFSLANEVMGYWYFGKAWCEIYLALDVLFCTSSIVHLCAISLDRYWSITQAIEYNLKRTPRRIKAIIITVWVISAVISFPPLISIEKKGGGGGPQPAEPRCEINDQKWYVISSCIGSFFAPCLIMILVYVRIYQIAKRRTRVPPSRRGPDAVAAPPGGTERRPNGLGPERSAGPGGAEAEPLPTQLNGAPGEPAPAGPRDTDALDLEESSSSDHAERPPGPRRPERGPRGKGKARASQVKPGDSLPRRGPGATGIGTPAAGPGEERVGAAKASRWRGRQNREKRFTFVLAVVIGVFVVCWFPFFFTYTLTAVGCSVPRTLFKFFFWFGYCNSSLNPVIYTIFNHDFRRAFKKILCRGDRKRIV
T1 sequence (P18825 whole entry): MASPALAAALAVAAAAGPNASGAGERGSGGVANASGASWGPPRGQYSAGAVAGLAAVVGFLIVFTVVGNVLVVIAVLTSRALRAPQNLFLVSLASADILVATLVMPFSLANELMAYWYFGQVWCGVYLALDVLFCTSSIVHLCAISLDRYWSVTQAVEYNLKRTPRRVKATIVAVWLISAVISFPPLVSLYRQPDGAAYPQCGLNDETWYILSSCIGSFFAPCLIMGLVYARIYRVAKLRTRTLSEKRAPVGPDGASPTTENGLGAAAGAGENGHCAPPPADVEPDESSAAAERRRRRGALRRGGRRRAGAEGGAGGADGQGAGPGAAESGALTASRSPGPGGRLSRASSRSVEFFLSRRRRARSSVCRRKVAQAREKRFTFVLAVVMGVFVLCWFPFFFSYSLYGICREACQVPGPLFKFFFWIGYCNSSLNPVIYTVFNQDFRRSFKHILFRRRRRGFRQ
T1 sequence (P18089 whole entry): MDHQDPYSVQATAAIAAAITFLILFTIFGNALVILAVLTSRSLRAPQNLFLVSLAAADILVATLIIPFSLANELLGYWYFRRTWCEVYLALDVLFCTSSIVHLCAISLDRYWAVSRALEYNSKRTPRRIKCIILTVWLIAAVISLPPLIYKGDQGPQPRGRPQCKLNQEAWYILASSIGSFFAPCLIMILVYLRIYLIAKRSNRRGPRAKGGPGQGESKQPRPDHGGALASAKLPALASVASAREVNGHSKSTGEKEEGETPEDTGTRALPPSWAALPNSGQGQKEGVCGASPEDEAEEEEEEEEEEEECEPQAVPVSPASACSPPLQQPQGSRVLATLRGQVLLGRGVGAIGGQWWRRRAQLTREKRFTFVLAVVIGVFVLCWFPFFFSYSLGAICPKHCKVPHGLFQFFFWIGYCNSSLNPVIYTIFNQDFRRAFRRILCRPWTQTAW
Kind of data set: Displacement of [3H]-RX821002 from adrenergic alpha 2 receptor in post-mortem human brain frontal cortex membrane measured after 30 mins by liquid scintillation counting spectrometry. Format: cell membranes. (In general: Loss of bound radioactivity is the signal in a displacement assay; it reports binding, not function.)

The species entered for a further data set is Homo sapiens. The experiment in a line: Selectivity index, ratio of pKi for displacement of [3H]2-BFI from imidazoline I2 receptor in post-mortem human brain frontal cortex membrane to pKi for displacement of [3H]-RX821002 from adrenergic alpha 2 receptor in post-mortem human brain frontal cortex membrane. Format: cell membranes.
Data set [2] is described as follows: Solubility of the compound in 1% DMSO solution. Format: physicochemical.
Data set [3] is described as follows: Solubility of compound at pH 4.61. Type of data set: physicochemical. As to conditions: buffer. The method, boiled down:
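Solubility was measured at pH 1.13, 4.61 and 6.97, simulating gastric and intestinal fluids, and classed by European Pharmacopoeia terms.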

In another data set the target is Cytochrome P450 2D6 (Homo sapiens, UniProt P10635). Kind of data set: Inhibition of CYP2D6 (unknown origin) at 10 uM. Type of data set: ADME. Summed up:
(§1)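 Recombinant human CYP1A2, CYP2C9, CYP2C19, CYP2D6 and CYP3A4 (7-BFC or DBF as probe) were tested with probe substances and fluorescent detection, with test compound at 10 μM.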

A further data set concerns the target Cytochrome P450 3A4 (Homo sapiens, UniProt P08684). The experiment in a line: Inhibition of CYP3A4 (unknown origin) using as DBF as substrate at 10 uM. Format: ADME. The method, boiled down: as §1
Data set [4] can be described thus: Stability in mouse plasma assessed as compound remaining after 6 hrs. As to conditions: read-out: Stabilty. Format: ADME, cell-free.
The next data set concerns Z-138. The experiment in a line: Cytotoxicity against human Z138 cells at 100 uM by real time IncuCyte proliferation assay. Format: cell-based. To be noted: z-138, 100 µM. Summed up:
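Adherent lines (LN-229, Capan-1, HCT-116, NCI-H460) seeded at 500–1500 cells/well and treated after overnight attachment. Suspension lines (HL-60, K-562, Z-138, DND-41) seeded at 2500–5500 cells/well directly with compound. Highest concentration 100 μM; proliferation tracked by real-time IncuCyte imaging over 72 h at 37 °C.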

Data set [5] is described as follows: AUC (0 to infinity) in CD-1 mouse at 10 mg/kg, po measured after 24 hrs by HPLC/UV-VS analysis. Type of data set: ADME, organism-based. Details: route oral, time 24 hrs, dose 10 mg/kg. To be noted: in vivo. The method, boiled down:
(§2)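 Male CD1 mice; plasma concentration of drug at 15 min to 24 h after a single oral 10 mg/kg dose, measured by HPLC with UV at 290 nm (calibration 0,025-5 μg/mL, peak area ratio). Non-compartmental analysis of mean concentration–time curves: AUC by trapezoidal rule, Cmax read directly from the mean curve.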

Data set [6] can be described thus: AUC (0 to t) in CD-1 mouse at 10 mg/kg, po measured after 24 hrs by HPLC/UV-VS analysis. Type of data set: ADME, organism-based. More on the design: route oral, time 24 hrs, dose 10 mg/kg. To be noted: in vivo. Summed up: as §2
The nature of data set [7]: Cmax in CD-1 mouse at 10 mg/kg, po measured after 24 hrs by HPLC/UV-VS analysis. To be noted: in vivo. More on the design: route oral, dose 10 mg/kg, time 24 hrs. Format: ADME, organism-based. Summed up: as §2
A short description of data set [8]: Hypothermic effect in CD-1 mouse assessed as reduction in body temperature at 50 mg/kg, ip measured up to 3 hrs by rectal thermometric method. Format: ADME, organism-based. As to conditions: in vivo. Summed up: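 Adult male and female CD-1 mice (n = 5 per group) given single i.p. doses (1, 5, 10, 20, 30, 50 mg/kg) or saline vehicle 2 ml/kg. Rectal temperature read with a digital probe before dosing and 1, 2 and 3 h after; change from basal value analysed by repeated measures ANOVA with Sidak's test.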

The test system of another data set is Mus musculus. Kind of data set: Antialzheimer activity in 5xFAD transgenic Alzheimer disease mouse model assessed as decrease in aldehyde dehydrogenase 2 expression at 1 mg/kg/day by Western blot analysis. In general terms: Immunoblotting shows a protein as a band on a membrane.
Data set [9] is described as follows: Displacement of [3H]idazoxan from imidazoline I2 receptor high affinity site in rat brain cerebral cortex membrane measured after 30 mins by liquid scintillation counting spectrometry.
Data set [10] in a line: Displacement of [3H]2-BFI from imidazoline I2 receptor high affinity site in Swiss mouse brain cerebral cortex membrane measured after 45 mins by liquid scintillation counting spectrometry.
The species entered for a further data set is Rattus norvegicus. Kind of data set: Displacement of [3H]idazoxan from imidazoline I2 receptor in rat brain cerebral cortex membrane assessed as occupancy at high affinity site measured after 30 mins by liquid scintillation counting spectrometry.

The source made the active and inactive calls. No cut-off for these calls is given here.

Cytochrome P450 2D6, sequence (P10635 whole entry): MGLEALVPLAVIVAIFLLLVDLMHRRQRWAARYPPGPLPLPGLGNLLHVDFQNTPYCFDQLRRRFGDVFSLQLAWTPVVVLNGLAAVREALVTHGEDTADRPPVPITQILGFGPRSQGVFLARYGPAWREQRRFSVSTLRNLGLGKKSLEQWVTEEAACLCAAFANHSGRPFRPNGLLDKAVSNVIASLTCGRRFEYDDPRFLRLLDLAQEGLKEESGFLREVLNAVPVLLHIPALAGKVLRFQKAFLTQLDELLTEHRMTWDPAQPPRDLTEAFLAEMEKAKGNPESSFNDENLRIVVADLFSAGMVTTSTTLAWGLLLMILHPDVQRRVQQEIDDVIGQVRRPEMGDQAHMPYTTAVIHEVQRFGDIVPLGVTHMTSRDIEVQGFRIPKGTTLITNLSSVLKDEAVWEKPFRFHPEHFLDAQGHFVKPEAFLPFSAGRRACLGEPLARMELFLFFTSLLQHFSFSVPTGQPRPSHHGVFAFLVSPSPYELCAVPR
Cytochrome P450 3A4, sequence (P08684 whole entry): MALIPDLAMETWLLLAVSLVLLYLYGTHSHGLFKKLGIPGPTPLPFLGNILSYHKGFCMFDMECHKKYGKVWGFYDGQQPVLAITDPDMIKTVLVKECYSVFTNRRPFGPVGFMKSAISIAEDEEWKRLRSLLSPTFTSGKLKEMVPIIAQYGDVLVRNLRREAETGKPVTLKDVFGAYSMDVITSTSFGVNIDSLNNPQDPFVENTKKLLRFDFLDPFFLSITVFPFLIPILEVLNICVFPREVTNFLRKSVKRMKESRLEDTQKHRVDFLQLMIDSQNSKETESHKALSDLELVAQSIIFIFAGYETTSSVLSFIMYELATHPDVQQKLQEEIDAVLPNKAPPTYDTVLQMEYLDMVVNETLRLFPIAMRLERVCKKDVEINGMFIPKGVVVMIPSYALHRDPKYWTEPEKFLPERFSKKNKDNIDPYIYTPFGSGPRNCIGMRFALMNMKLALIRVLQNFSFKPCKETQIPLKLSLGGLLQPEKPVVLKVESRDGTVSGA

For the molecule `Cl.c1ccc2oc(-c3ncc[nH]3)cc2c1`, the pKi (in general, the negative decadic logarithm of the Ki, by convention in mol/L) in data set [1] came to 3.18; in data set [9], 6.45; in data set [10] it was 9.92. In the data set filed under Homo sapiens, the Selectivity Index is 3090. Also, the solubility (commonly the dissolved amount per volume that the medium holds) in data set [2] was 52.5 µM; in data set [3] it was “Soluble”. Also, the “inhibition (INH)” value at Cytochrome P450 2D6 and against Cytochrome P450 3A4 was “Not Active” in each case. Further, the remaining at 6 h in data set [4] turned out to be 100%. Also, the Activity result in the data set with Z-138 was “Non-Toxic”; in data set [8], “Toxic”; in the data set filed under Rattus norvegicus it was 79%. The AUC(0-inf) (usually the area under the concentration-time curve extrapolated to infinity) in [5] worked out at 2600 ng·h/mL. The exposure AUC(0-t) – broadly, the area under the concentration-time curve up to a stated or last time point – at 24 h in data set [6] came out at 2700 ng·h/mL. Further, the highest level in data set [7] (Cmax) was 600 ng/mL. Further, the outcome with Mus musculus was Active.
